Published values of several laboratories.
Compare with care: the assays were run in different laboratories.
Target: Hormonally up-regulated neu tumor-associated kinase (HUNK, Homo sapiens, UniProt P57058)
Residues used in one study (P57058 1-714): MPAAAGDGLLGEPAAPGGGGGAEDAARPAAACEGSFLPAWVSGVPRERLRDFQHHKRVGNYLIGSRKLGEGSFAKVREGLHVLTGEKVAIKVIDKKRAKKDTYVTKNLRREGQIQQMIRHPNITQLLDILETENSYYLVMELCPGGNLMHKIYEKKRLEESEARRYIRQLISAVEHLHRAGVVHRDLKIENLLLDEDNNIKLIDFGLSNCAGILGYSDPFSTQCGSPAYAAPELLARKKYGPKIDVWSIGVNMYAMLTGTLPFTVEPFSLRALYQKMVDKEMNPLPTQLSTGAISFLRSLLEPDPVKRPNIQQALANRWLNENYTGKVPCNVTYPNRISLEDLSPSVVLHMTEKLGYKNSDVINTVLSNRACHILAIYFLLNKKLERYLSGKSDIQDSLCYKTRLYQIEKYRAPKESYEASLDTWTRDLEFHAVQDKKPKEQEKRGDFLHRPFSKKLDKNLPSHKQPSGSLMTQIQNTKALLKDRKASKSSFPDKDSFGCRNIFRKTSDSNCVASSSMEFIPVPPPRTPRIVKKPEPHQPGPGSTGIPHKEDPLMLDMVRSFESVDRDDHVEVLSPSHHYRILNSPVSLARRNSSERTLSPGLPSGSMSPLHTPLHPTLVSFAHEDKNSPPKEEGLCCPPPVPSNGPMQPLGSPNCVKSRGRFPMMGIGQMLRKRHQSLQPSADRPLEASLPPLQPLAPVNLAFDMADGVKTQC

SMILES	assay	conditions	remaining binding
Cc1cnn2ncc(-c3ccnc(N(C)C)n3)c2c1	binding	1 µM	100%
O=C(Nc1c[nH]nc1C(=O)NC1CCNCC1)c1cc(F)cc(F)c1	binding, competition with immobilised ligand	1 µM	100%
CCN1CCN(Cc2ccc(C(=O)Nc3ccc(C)c(Oc4ccc5c(c4)CC(=O)N5)c3)cc2C(F)(F)F)CC1	binding, competition with immobilised ligand	1 µM	100%
CN(CCCC(F)(F)F)c1nccc(-c2cnn3ncccc23)n1	binding	1 µM	80%
O=C(O)c1cc(-c2ccc(C3CCNCC3)cc2)c2ccc(-c3ccc(C(F)(F)F)cc3)cc2c1	cell-free assay, competition with immobilised ligand	1 µM	100%
COc1cnc(Nc2cccc(S(N)(=O)=O)c2)nc1N1CCN(c2ccccc2)C(=O)C1	binding, competition with immobilised ligand	1 µM	100%
O=C(NCCCN1CCOCC1)c1ccc(Nc2nccc(-c3cc4ccccc4s3)n2)cc1	binding, competition with immobilised ligand	1 µM	100%
CC1CCCN1c1nccc(-c2cnn3ncccc23)n1 (stereo not shown)	binding	1 µM	100%
Nc1ncc2c(n1)-c1c([nH]c3ccc(C#CC4CC4)cc13)CCCC2	binding, competition with immobilised ligand	1 µM	97%
O=C(c1ccc(Nc2ncc(Cl)c(-c3ccc(Cl)s3)n2)cc1)N1CCC(N2CCCC2)CC1	binding, competition with immobilised ligand	1 µM	100%
C[C@@H]1CCN(c2nccc(-c3cnn4ncccc34)n2)C1	binding	1 µM	100%
CN([C@@H]1CCc2c(CC(=O)O)c3ccccc3n2C1)S(=O)(=O)c1ccc(F)cc1	cell-free assay, competition with immobilised ligand	1 µM	99%
COc1cnc(Nc2cccc(S(N)(=O)=O)c2)nc1N1CCN(c2ccccc2)CC1	binding, competition with immobilised ligand	1 µM	74%
Cc1nc(N2CC[C@@H](O)C2)ncc1-c1cc(C(F)(F)F)cc2[nH]ncc12	binding, competition with immobilised ligand	1 µM	100%
COc1ncc2cc3ccccc3nc2c1C#N	cell-free assay, competition with immobilised ligand	5 µM	100%
CNC(=O)Nc1ccc2c(c1)CC[C@@]21OC(=O)N(CC(=O)N(Cc2ccc(F)cc2)[C@@H](C)C(F)(F)F)C1=O	cell-free assay, competition with immobilised ligand	1 µM	100%
O=C(c1ccc(Nc2ncc(Cl)c(-c3cc4ccccc4s3)n2)cc1)N1CCC(N2CCCC2)CC1	binding, competition with immobilised ligand	1 µM	100%
CN(c1ccnc(CNc2nc(Nc3ccc4c(c3)CC(=O)N4)ncc2C(F)(F)F)n1)S(C)(=O)=O	cell-free assay, competition with immobilised ligand	1 µM	100%
c1cnn2ncc(-c3ccnc(N4CCC45COC5)n3)c2c1	binding	1 µM	92%
Cc1cc(C)c(-n2ccn3nc(-c4cccnc4)cc23)cc1NC(=O)c1cc(C#N)cc(S(F)(F)(F)(F)F)c1	cell-free assay, competition with immobilised ligand	0.1 µM	83%
N[C@H]1CCN(c2nccc(-c3cnn4ncccc34)n2)C1	binding	1 µM	82%
C[C@@H](c1ccc(-n2cnc3c(N)ncnc32)cc1)N1CCc2nn(C)c(Cc3ccccc3)c2C1=O	binding, competition with immobilised ligand	0.1 µM	79%
